Measurements taken from ChEMBL document CHEMBL4342509, “New 8-Nitroquinolinone Derivative Displaying Submicromolar in Vitro Activities against Both Trypanosoma brucei and cruzi” (ACS Med Chem Lett, 2020).
pEC50: −log10 of the molar value.

Experiments:
[1] = tested on: Leishmania infantum; assay: Antileishmanial activity against Leishmania infantum MHOM/MA/67/ITMAP-263 axenic amastigotes expressing luciferase plasmid assessed as reduction in parasite viability incubated for 48 hrs by Steady Glow reagent based luminescence assay; type: functional, organism-based; conditions: MHOM/MA/67/ITMAP-263, 48 h
[2] = tested on: Trypanosoma brucei brucei; assay: Antitrypanosomal activity against Trypanosoma brucei brucei AnTat 1.9 trypomastigotes assessed as reduction in parasite viability incubated for 69 hrs by Alamar Blue dye based assay; type: functional, organism-based; conditions: AnTat 1.9, 69 h
How it was run: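 Bloodstream AnTat 1.9 parasites grown at 37°C, 5% CO₂ in MEM with Earle's salts (Baltz-type) plus 0.5 mM mercaptoethanol, 1.5 mM L-cysteine, 0.05 mM bathocuproine sulfate and 20% heat-inactivated horse serum. EC50 from nonlinear regression, three independent experiments in duplicate.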

[3] = Selectivity index, ratio of CC50 for human HepG2 cells to EC50 for Trypanosoma brucei brucei trypomastigotes AnTat 1.9; type: toxicity; conditions: read-out: Ratio CC50/EC50
[4] = Electrochemical behavior of the compound assessed as redox potential corrected toward normal hydrogen electrode by cyclic voltammetry
[5] = tested on: HepG2; assay: (§1) Cytotoxicity against human HepG2 cells assessed as reduction in cell viability incubated for 72 hrs by MTT assay; type: cell-based; conditions: hepg2, 72 h
[6] = tested on: Trypanosoma brucei brucei; assay: Antitrypanosomal activity against blood stream form of Trypanosoma brucei brucei S427 trypomastigotes overexpressing NTR assessed as inhibition of parasite growth; type: functional, organism-based
[7] = tested on: Trypanosoma brucei brucei; assay: Antitrypanosomal activity against bloodstream form of wild type Trypanosoma brucei brucei S427 trypomastigotes assessed as inhibition of parasite growth; type: functional, organism-based
[8] = tested on: Plasma proteins; assay: Plasma protein binding incubated for 4 hrs by LCMS analysis
[9] = tested on: Leishmania donovani; assay: Antileishmanial activity against wild type Leishmania donovani BOB (MHOM/SD/62/1S-CL2D) promastigotes assessed as inhibition of parasite growth incubated for 72 hrs by resazurin dye based assay; type: functional, organism-based
How it was run: (§2)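 LdBOB promastigotes grown at 26 °C in modified M199; NTR1- or NTR2-overexpressing lines kept under nourseothricin (100 µg/mL). Triplicate cultures seeded at 5×10^4 parasites/mL with drug for 72 h; 50 µM resazurin added, fluorescence (ex 528/em 590 nm) read after a further 4 h.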

[10] = tested on: Trypanosoma brucei brucei; assay: Selectivity index, ratio of EC50 for bloodstream form of wild type Trypanosoma brucei brucei S427 trypomastigotes to EC50 for blood stream form of Trypanosoma brucei brucei S427 trypomastigotes overexpressing NTR; type: functional
[11] = Microsomal stability in CD-1 mouse liver microsomes in presence of NADP measured up to 40 mins by LC-MS analysis; type: ADME, Microsome
How it was run: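 Compound incubated in duplicate with female CD-1 mouse microsomes at 37°C in 50 mM phosphate pH 7.4. Cofactors: 5 mM MgCl₂, 1 mM NADP, 0.4 U/mL G6PDH and 5 mM glucose-6-phosphate. […] Propranolol reference.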

[12] = tested on: Leishmania donovani; assay: Antileishmanial activity against Leishmania donovani BOB (MHOM/SD/62/1S-CL2D) promastigotes overexpressing NTR1 assessed as inhibition of parasite growth incubated for 72 hrs by resazurin dye based assay; type: functional, organism-based; how it was run: as §2
[13] = tested on: Leishmania donovani; assay: Selectivity index, ratio of EC50 for wild type Leishmania donovani BOB (MHOM/SD/62/1S-CL2D) promastigotes to EC50 for Leishmania donovani BOB (MHOM/SD/62/1S-CL2D) promastigotes overexpressing NTR1; type: functional
[14] = Permeability of the compound in pH 7.4 Prisma HT buffer at 100 uM incubated for 4 hrs by PAMPA-BBB assay method; type: ADME; conditions: read-out: permeability
[15] = tested on: Leishmania donovani; assay: Antileishmanial activity against Leishmania donovani BOB (MHOM/SD/62/1S-CL2D) promastigotes overexpressing NTR2 assessed as inhibition of parasite growth incubated for 72 hrs by resazurin dye based assay; type: functional, organism-based; how it was run: as §2
[16] = as §1; type: cell-based; conditions: HepG2 cells
[17] = tested on: Trypanosoma cruzi; assay: Antitrypanosomal activity against Trypanosoma cruzi CL Brener amastigotes infected in African green monkey Vero cells assessed as reduction in parasite growth incubated for 120 hrs at 24 hrs post-infection and measured on day 6 post-infection by hemocytometer based light microscopy; type: functional, organism-based
How it was run: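 Compounds, 2–4-fold serial dilutions over 0,1–25 µM final, applied for 120 h at 37°C. On day 6, released trypomastigotes pooled, centrifuged and counted by haemocytometer. EC50 by nonlinear regression; two experiments, triplicate wells.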

[18] = Half life in NMRI mouse at 25 mg/Kg, ig measured up to 24 hrs by LCMS analysis; type: ADME; conditions: in vivo, po

Row | Compound | pEC50 [1] | pEC50 [2] | selectivity ratio [3] | Activity [4] [V] | CC50 [5] [µM] | pEC50 [6] | pEC50 [7] | further results
1 | O=c1[nH]c2c([N+](=O)[O-])cccc2cc1Cl | 4.80 | 5.92 | 71 | -0.47 | – | – | – | –
2 | O=c1[nH]c2c([N+](=O)[O-])cc(Br)cc2cc1Br | 5.19 | 7.30 | 332 | -0.37 | 16.6 | – | – | –
3 | O=c1ccc2cc(C(F)(F)F)ccc2[nH]1 | < 4.00 | < 4.30 | – | – | > 100 | – | – | –
4 | CC1CS(=O)(=O)CCN1/N=C/c1ccc([N+](=O)[O-])o1 (stereo not given) [NIFURTIMOX] | – | – | – | – | – | 6.22 | 5.72 | –
5 | O=c1[nH]c2c([N+](=O)[O-])cc(C(F)(F)F)cc2cc1Br | 5.41 | 6.70 | 206 | -0.36 | 41.3 | 6.05 | 5.17 | Activity [8]: 99.4%; pEC50 [9]: 5.39; Ratio EC50 [10]: 7; t1/2 [11]: > 40 min; pEC50 [12]: 5.92; Ratio EC50 [13]: 3.5; Papp at 4 h, 100 µM [14]: 45 ×10⁻⁶ cm/s; pEC50 [15]: 5.31
6 | O=C(O)c1ccc(-c2cc3cccc([N+](=O)[O-])c3[nH]c2=O)cc1 | < 4.00 | 5.82 | 80 | -0.56 | – | 5.38 | 5.27 | CC50 at 72 h [16]: 120 µM
7 | O=c1ccc2cc(Br)cc([N+](=O)[O-])c2[nH]1 | 4.94 | 7.15 | 399 | -0.4 | 27.9 | – | – | –
8 | C[C@@H]1[C@H](O)[C@@H](C)/C=C/C=C/C=C/C=C/C=C/C=C/C=C/[C@H](O[C@@H]2O[C@H](C)[C@@H](O)[C@H](N)[C@@H]2O)C[C@@H]2O[C@](O)(C[C@@H](O)C[C@@H](O)[C@H](O)CC[C@@H](O)C[C@@H](O)CC(=O)O[C@H]1C)C[C@H](O)[C@H]2C(=O)O [AMPHOTERICIN B] | 7.22 | – | – | – | – | – | – | –
9 | NCCCC(N)(C(=O)O)C(F)F (stereo not given) [EFLORNITHINE] | – | 4.88 | – | – | > 100 | – | – | –
10 | O=C(O)c1ccc(-c2cc3cc(Br)cc([N+](=O)[O-])c3[nH]c2=O)cc1 | 5.10 | 6.70 | 302 | -0.4 | 60.4 | 7.00 | 5.40 | pEC50 [9]: 5.70; Ratio EC50 [10]: 40; t1/2 [11]: > 40 min; pEC50 [12]: 5.89; Papp at 4 h, 100 µM [14]: 1.27 ×10⁻⁶ cm/s; pEC50 [15]: 5.68
11 | O=c1[nH]c2c([N+](=O)[O-])cc(C#CCO)cc2cc1Cl | 5.05 | 6.00 | 31 | – | 30.9 | – | – | –
12 | Cc1ccc(C(=O)Nc2ccc(S(=O)(=O)O)c3cc(S(=O)(=O)O)cc(S(=O)(=O)O)c23)cc1NC(=O)c1cccc(NC(=O)Nc2cccc(C(=O)Nc3cc(C(=O)Nc4ccc(S(=O)(=O)O)c5cc(S(=O)(=O)O)cc(S(=O)(=O)O)c45)ccc3C)c2)c1 [SURAMIN] | – | 7.52 | > 3330 | – | > 100 | – | – | –
13 | CSc1ccc(OCc2ncc([N+](=O)[O-])n2C)cc1 [FEXINIDAZOLE] | 5.47 | 6.40 | > 500 | – | > 200 | – | – | pEC50 [17]: 5.52; half-life [18]: 48 min
